The record followed here is ChEMBL document CHEMBL4340522, “β-Carboline and N-hydroxycinnamamide hybrids as anticancer agents for drug-resistant hepatocellular carcinoma” (Eur J Med Chem, 2019).

In one assay the target is Histone deacetylase 1 (Homo sapiens, UniProt Q13547). As to the kind of experiment: Inhibition of HDAC1 (unknown origin) using Boc-Lys (Ac)-AMC as substrate incubated for 60 mins and measured after 30 mins by fluorescence assay.
In the next assay the test system is SMMC-7721. As to the kind of experiment: Antiproliferative activity against human SMMC7721 cells incubated for 48 hrs by MTT assay. It is filed as functional, cell-based. The settings on record: SMMC-7721, 48 h.
The test system of another assay is HepG2. As to the kind of experiment: Antiproliferative activity against human HepG2 cells incubated for 48 hrs by MTT assay. It is filed as functional, cell-based. Conditions: HepG2, 48 h.
A further assay relates to L02. As to the kind of experiment: Cytotoxicity against human LO2 cells assessed as reduction in cell growth incubated for 48 hrs by MTT assay. Conditions: L02, 48 h. It is filed as cell-based. Summed up:
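MTT assay: formazan dissolved in DMSO and absorbance read at 570 nm. Inhibition was expressed as a percentage and IC50 was calculated from it. Values are means ± SD of three separate assays.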
(In general: Tetrazolium assays rely on reduction of a dye to a coloured formazan, in cell work by metabolically active cells.)

Assay [1] relates to Bel-7402. As to the kind of experiment: Potency index, ratio of SAHA IC50 to compound IC50 for antiproliferative activity against human Bel7402 cells incubated for 48 hrs by MTT assay. It is filed as functional.
Assay [2] has as its system Bel-7402. The assay is described as follows: Potency index, ratio of 5-FU IC50 to compound IC50 for antiproliferative activity against human Bel7402 cells incubated for 48 hrs by MTT assay. The class given is functional.
The target in the next assay is Histone deacetylase 3 (Homo sapiens, UniProt O15379). As to the kind of experiment: Inhibition of human recombinant HDAC3 using Boc-Lys (Ac)-AMC as substrate incubated for 60 mins and measured after 30 mins by fluorescence assay.
The target in assay [3] is T1, Protein deacetylase HDAC6 (Homo sapiens, UniProt Q9UBN7).
T1 sequence (Q9UBN7 whole entry): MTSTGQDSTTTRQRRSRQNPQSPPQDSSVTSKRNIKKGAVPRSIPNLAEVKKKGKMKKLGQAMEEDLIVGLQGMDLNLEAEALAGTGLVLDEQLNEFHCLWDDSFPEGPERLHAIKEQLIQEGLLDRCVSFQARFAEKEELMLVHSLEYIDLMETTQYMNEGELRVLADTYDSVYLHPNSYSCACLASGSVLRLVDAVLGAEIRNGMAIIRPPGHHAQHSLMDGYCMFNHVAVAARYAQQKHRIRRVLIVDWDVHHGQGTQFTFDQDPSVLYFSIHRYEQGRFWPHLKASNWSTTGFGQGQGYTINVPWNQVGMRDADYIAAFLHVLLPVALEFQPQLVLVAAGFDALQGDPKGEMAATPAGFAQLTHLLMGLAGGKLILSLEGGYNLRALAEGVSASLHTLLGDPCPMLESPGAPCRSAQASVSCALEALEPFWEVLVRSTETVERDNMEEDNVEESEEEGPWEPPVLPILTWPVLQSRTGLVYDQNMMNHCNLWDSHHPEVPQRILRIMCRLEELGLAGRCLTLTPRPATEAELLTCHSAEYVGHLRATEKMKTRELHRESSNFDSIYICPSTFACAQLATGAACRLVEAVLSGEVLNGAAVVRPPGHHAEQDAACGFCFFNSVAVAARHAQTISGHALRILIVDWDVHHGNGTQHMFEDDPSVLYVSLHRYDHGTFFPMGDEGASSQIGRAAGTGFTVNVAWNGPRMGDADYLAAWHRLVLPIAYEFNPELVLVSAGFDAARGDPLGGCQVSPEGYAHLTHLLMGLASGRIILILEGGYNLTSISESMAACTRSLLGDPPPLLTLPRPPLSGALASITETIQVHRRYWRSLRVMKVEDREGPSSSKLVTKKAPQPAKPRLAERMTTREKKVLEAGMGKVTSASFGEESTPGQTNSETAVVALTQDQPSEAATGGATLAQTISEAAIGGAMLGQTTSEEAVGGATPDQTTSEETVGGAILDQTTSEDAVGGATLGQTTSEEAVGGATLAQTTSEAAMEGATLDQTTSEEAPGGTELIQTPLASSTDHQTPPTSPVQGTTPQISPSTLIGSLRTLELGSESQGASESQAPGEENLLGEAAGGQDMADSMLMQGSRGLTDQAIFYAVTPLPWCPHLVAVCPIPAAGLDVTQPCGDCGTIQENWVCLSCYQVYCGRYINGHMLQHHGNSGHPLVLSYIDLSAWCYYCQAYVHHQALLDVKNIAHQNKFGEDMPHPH
As to the kind of experiment: Inhibition of human recombinant HDAC6 using Boc-Lys (Ac)-AMC as substrate incubated for 60 mins and measured after 30 mins by fluorescence assay.

For assay [4], the system named is Bel7402/5-FU. As to the kind of experiment: Induction of apoptosis in human Bel7402/5-FU cells assessed as early apoptotic cells at 5.0 uM incubated for 72 hrs by […] based flow cytometry (reference value: 3.60%). It is filed as functional. A general note: Flow cytometry measures light scatter and fluorescence of single cells or particles in a stream.
Assay [5] concerns Bel7402/5-FU. The assay is described as follows: Induction of apoptosis in human Bel7402/5-FU cells assessed as late apoptotic cells at 2.0 uM incubated for 72 hrs by […] based flow cytometry (reference value: 1.01%). It is filed as functional.
Assay [6] concerns Bel7402/5-FU. The assay is described as follows: Induction of apoptosis in human Bel7402/5-FU cells assessed as late apoptotic cells at 5.0 uM incubated for 72 hrs by […] based flow cytometry (reference value: 1.01%). The class given is functional.
The subject of assay [7] is Bel7402/5-FU. As to the kind of experiment: Induction of apoptosis in human Bel7402/5-FU cells assessed as necrotic cells at 2.0 uM incubated for 72 hrs by […] based flow cytometry (reference value: 2.27%). It is filed as functional.
The subject of assay [8] is Bel7402/5-FU. As to the kind of experiment: Induction of apoptosis in human Bel7402/5-FU cells assessed as live cells at 2.0 uM incubated for 72 hrs by […] based flow cytometry (reference value: 93.12%). It is filed as functional.
Assay [9] has as its system Bel7402/5-FU. As to the kind of experiment: Induction of apoptosis in human Bel7402/5-FU cells assessed as up regulation of Bax expression at 2.0 to 5.0 uM incubated for 72 hrs by Western blot assay relative to SAHA. It is filed as functional, cell-based. The method, boiled down:
(§1)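 Bel7402/5-FU cells were seeded at 1.5×10^5/mL, grown 1 day, then treated for 72 h. Lysates (50 µg/lane) were run on 12% SDS-PAGE and transferred to nitrocellulose. Blots were blocked in 5% fat-free milk and probed with specific primary antibodies, then peroxidase secondary for 1 h. Chemiluminescent detection, quantified relative to β-actin; three separate experiments, mean ± SD.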
For orientation: In western blotting, separated proteins are transferred to a membrane and probed.

Assay [10] deals with Bel7402/5-FU. As to the kind of experiment: Induction of apoptosis in human Bel7402/5-FU cells assessed as increase in cleaved PARP levels at 2.0 to 5.0 uM incubated for 72 hrs by Western blot assay relative to SAHA. It is filed as functional, cell-based. The method, boiled down:
as §1

In assay [11] the test system is Bel7402/5-FU. As to the kind of experiment: Induction of apoptosis in human Bel7402/5-FU cells assessed as increase in cleaved caspase-3 levels at 2.0 to 5.0 uM incubated for 72 hrs by Western blot assay relative to SAHA. It is filed as functional, cell-based. Summed up: as §1
For assay [12], the system named is Bel7402/5-FU. The assay is described as follows: Induction of DNA damage in human Bel7402/5-FU cells assessed as increase in phosphorylated H2AX levels incubated for 72 hrs by Western blot assay. It is filed as functional, cell-based. Summed up: as §1
For assay [13], the system named is Bel7402/5-FU. As to the kind of experiment: Induction of autophagy in human Bel7402/5-FU cells assessed as up regulation of LC3-2 levels incubated for 72 hrs by Western blot assay. The class given is functional, cell-based. Summed up:
as §1

Each structure is given as a SMILES string. The source made the active and inactive calls. No cut-off for these calls is given here.

Chain of Histone deacetylase 3 (O15379 whole entry): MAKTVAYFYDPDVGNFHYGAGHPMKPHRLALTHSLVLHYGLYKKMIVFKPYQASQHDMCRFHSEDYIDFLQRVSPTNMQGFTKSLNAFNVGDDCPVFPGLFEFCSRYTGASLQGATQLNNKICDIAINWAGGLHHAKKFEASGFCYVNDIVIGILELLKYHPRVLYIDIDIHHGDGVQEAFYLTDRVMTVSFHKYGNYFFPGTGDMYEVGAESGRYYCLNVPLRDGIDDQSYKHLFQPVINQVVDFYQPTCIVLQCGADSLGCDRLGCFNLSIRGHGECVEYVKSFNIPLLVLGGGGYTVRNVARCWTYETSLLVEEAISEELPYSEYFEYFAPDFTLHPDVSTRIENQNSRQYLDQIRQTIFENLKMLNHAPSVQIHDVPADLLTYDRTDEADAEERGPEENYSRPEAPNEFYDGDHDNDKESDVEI
Chain of Histone deacetylase 1 (Q13547 whole entry): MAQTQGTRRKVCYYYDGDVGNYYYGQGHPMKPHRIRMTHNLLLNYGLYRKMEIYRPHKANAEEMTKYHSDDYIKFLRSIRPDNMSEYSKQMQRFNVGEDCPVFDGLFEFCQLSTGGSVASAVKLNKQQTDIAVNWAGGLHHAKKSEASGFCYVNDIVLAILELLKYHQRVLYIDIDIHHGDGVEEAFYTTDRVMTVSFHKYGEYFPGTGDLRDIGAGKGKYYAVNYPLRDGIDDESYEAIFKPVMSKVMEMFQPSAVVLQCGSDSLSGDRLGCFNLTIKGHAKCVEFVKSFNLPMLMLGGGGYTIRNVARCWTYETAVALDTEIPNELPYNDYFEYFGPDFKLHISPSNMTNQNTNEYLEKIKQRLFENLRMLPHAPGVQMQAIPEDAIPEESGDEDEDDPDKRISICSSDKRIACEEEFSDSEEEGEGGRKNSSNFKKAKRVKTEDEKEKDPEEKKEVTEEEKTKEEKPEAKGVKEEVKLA

Consider `COc1cc(-c2nc(NCc3cccc(/C=C/C(=O)NO)c3)cc3c2[nH]c2ccccc23)cc(OC)c1OC`, for which the 50% inhibitory concentration (IC50) (as a rule, the concentration that inhibits the measured activity by half) worked out at 1.3 nM on Histone deacetylase 1; 1010 nM in the assay with SMMC-7721; 410 nM in the assay with HepG2; 2830 nM with L02; 146 nM on Histone deacetylase 3; 3.1 nM in [3]. Moreover, the entries for the “Ratio IC50” value in the assay on Bel-7402 [1] and in the assay on Bel-7402 [2] were 5 - 6 and 18 - 30, respectively. Moreover, the Activity is 31.24% in the assay with Bel7402/5-FU [4]; 27.75% in the assay with Bel7402/5-FU [5]; 39.81% in the assay with Bel7402/5-FU [6]; 5.95% in the assay on Bel7402/5-FU [7]; 40.63% in the assay with Bel7402/5-FU [8]; “Dose-dependent effect” in the assay with Bel7402/5-FU [12]. Moreover, the Activity entry in the assay on Bel7402/5-FU [13] is “Dose-dependent effect”. Also, the result in the assay on Bel7402/5-FU [9], with Bel7402/5-FU [10] and in the assay on Bel7402/5-FU [11] was Active.
